Results collected from several papers.
Each line is one published result; the experiments were not run side by side.
Target: PAS domain-containing serine/threonine-protein kinase (PASK, Homo sapiens, UniProt Q96RG2)

SMILES | observed | action | method | concentration | measurement | result
CCN(CC)CCNC(=O)c1c(C)[nH]c(/C=C2\C(=O)Nc3ccc(F)cc32)c1C | enzyme activity | inhibitor | – | 10 µM | inhibition | 19%
Cc1ccc(NC(=O)c2ccc(C)c(C(F)(F)F)c2)cc1C#Cc1nn(C2CCC(O)CC2)c2ncnc(N)c12 (centres unmarked) | cell-free assay | – | – | 10 µM | remaining signal | 113%
CNC(=O)c1cc(Oc2ccc(NC(=O)Nc3ccc(Cl)c(C(F)(F)F)c3)cc2)ccn1 | enzyme activity | inhibitor | – | 10 µM | inhibition | -9%
CCN(CC)c1ccc(C2=NNC(=O)CC2C)cc1[N+](=O)[O-] (centres unmarked) | enzyme activity | inhibitor | – | 10 µM | remaining activity | 98%
Cc1cnc(NC2CCOCC2)nc1-n1cnc(C(=O)NC(CN)c2cc(F)cc(Cl)c2)c1 (centres unmarked) | enzyme activity | inhibitor | radiometric | 1 µM | remaining activity | 96%
N#CCCc1ccc2c(c1)-c1[nH]c3ccc([N+](=O)[O-])cc3c1CC(=O)N2 | cell-free assay | – | – | 0.5 µM | remaining signal | 96.9%
O=C(Nc1cnn(-c2csc(C(=O)NC3COC3)c2)c1)Nc1c(F)cccc1Cl | enzyme activity | inhibitor | – | 5 µM | remaining activity | 99.7%
COc1cc2ncnc(Nc3ccc(Oc4ccccc4)c(C)c3C)c2cc1OC | enzyme activity | inhibitor | – | 1 µM | inhibition | 6%
CC(C)(O)[C@H]1CC[C@H](Nc2ccc3ncc(-c4cccc(C(F)(F)F)c4)n3n2)CC1 | enzyme activity | inhibitor | – | 1 µM | remaining activity | 92.3%
CC(C)(C)c1nc2c(s1)c1nc(N)ncc1c1ccc(NS(=O)(=O)c3c(F)cccc3F)c(F)c12 | enzyme activity | inhibitor | radiometric | 1 µM | remaining activity | 99%
Cc1ncc([N+](=O)[O-])n1C(=NO)c1ccccc1C(F)(F)F | enzyme activity | inhibitor | – | 10 µM | inhibition | 11.2%
O=C1Nc2ccc(Cl)cc2C1=Cc1cc(Cl)c(O)c(Cl)c1 | cell-free assay | – | – | 0.5 µM | remaining signal | 70%
Cc1ccc(Nc2nccc(N(C)c3ccc4c(C)n(C)nc4c3)n2)cc1S(N)(=O)=O | enzyme activity | inhibitor | – | 0.3 µM | inhibition | -1%
O=C(Nc1cnn(-c2csc(C(=O)NC3COC3)c2)c1)Nc1ccccc1Cl | enzyme activity | inhibitor | – | 5 µM | remaining activity | 96.3%
